Reference: ChEMBL document CHEMBL4024754, “Development of Potent, Protease-Resistant Agonists of the Parathyroid Hormone Receptor with Broad β Residue Distribution” (J Med Chem, 2017)
Calls of active or inactive are those of the source. The calls are words filed in the database; no cut-off is given here. Numbered stars: 1 amine (or outer) side, 2 acyl side, 3 side chain; on linkers, the order of the positions; unused ones are H or OH. Square brackets hold non-standard residues; d marks the D form. Peptide text beside a SMILES is read from it. * marks the point of attachment. NH(1S,2S-2-CONH2-cPent) = NC(=O)[C@H]1CCC[C@@H]1N*; β3hW = N[C@H](CC(=O)O)Cc1c[nH]c2ccccc12; ACPC(1S,2S) = N[C@H]1CCC[C@@H]1C(=O)*; X1 = O=C([C@H]1CCC[C@@H]1N[*:1])[*:2]; X2 = O=C([C@H]1CNC[C@@H]1N[*:1])[*:2]; hArg = N=C(N)NCCCC[C@H](N)C(=O)O; β3hE = N[C@@H](CCC(=O)O)CC(=O)O; β3hF = N[C@H](CC(=O)O)Cc1ccccc1; β3hK = NCCCC[C@H](N)CC(=O)O; β3hM = CSCC[C@H](N)CC(=O)O; β3hD = NC(CC(=O)O)CC(=O)O; Aib = CC(C)(N)C(=O)O

How the values were obtained:
Format in all cases: functional, cell-based
[1] = target: T1, Parathyroid hormone/parathyroid hormone-related peptide receptor (Homo sapiens) (UniProt Q03431); assay: Agonist activity at extracellular domain truncate human PTH1 receptor expressed in GD5 cells assessed as induction of cAMP after 12 to 20 mins by luciferase reporter gene assay
T1 sequence (whole entry): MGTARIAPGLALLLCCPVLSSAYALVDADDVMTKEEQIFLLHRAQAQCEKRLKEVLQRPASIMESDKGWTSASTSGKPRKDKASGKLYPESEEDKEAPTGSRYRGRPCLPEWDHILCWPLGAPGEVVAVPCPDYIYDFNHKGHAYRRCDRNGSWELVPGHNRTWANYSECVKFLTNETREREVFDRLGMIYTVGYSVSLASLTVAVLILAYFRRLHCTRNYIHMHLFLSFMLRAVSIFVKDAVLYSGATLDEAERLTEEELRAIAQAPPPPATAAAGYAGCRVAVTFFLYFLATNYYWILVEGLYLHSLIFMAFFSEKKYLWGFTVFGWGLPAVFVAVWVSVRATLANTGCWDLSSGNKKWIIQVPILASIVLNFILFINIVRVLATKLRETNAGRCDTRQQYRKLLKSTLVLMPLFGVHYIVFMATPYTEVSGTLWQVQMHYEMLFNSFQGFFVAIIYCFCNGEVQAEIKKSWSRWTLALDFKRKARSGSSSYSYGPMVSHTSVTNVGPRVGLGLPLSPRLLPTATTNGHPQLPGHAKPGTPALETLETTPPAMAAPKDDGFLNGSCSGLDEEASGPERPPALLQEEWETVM
Procedure, shortened: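 HEK293-derived lines stably expressing Glosensor cAMP reporter plus full-length human PTHR1 (GP2.3) or ECD-truncated PTHR1 (GD5). Confluent monolayers preincubated at room temperature in CO2-independent medium with 0.5 mM D-luciferin until baseline stable (30 min), then varied agonist concentrations added. Maximal luminescence (12−20 min) used for sigmoidal variable-slope fits.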

[2] = target: T1, Parathyroid hormone/parathyroid hormone-related peptide receptor (Homo sapiens); assay: Agonist activity at human PTH1 receptor expressed in human GP2.3 cells assessed as induction of cAMP after 12 to 20 mins by luciferase reporter gene assay relative to PTH(1 to 34 residues)-NH2
[3] = target: T2, Parathyroid hormone/parathyroid hormone-related peptide receptor (Homo sapiens, UniProt Q03431); assay: Agonist activity at human PTH1 receptor expressed in human GP2.3 cells assessed as induction of cAMP after 12 to 20 mins by luciferase reporter gene assay; settings: read-out: EC50
T2 sequence (Q03431 whole entry): T1 sequence (whole entry)

Row | Activity [1] | fold change (FC) [2] | EC50 [3] [nM] | Structure (SMILES)
1 | – | 22 | 1.8 | CC[C@H](C)[C@H](NC(=O)[C@H](CCC(=O)O)NC(=O)C(C)(C)NC(=O)[C@@H](NC(=O)[C@H]1CCC[C@@H]1N)C(C)C)C(=O)N[C@@H](CCC(N)=O)C(=O)N[C@H]1CCC[C@@H]1C(=O)N[C@@H](CCSC)C(=O)N[C@@H](Cc1cnc[nH]1)C(=O)N[C@@H](CCC(N)=O)C(=O)N[C@@H](CCCCNC(=N)N)C(=O)N[C@@H](C)C(=O)N[C@@H](CCCCN)C(=O)N[C@H]1CCC[C@@H]1C(=O)N[C@@H](CC(C)C)C(=O)N[C@@H](CC(N)=O)C(=O)N[C@@H](CO)C(=O)N[C@H]1CCC[C@@H]1C(=O)N[C@@H](CCCNC(=N)N)C(=O)N[C@@H](CCCNC(=N)N)C(=O)N[C@H](C(=O)N[C@H]1CNC[C@@H]1C(=O)N[C@@H](Cc1c[nH]c2ccccc12)C(=O)N[C@@H](CC(C)C)C(=O)N[C@@H](CCCNC(=N)N)C(=O)N[C@H]1CNC[C@@H]1C(=O)N[C@@H](CCCCN)C(=O)N[C@@H](CC(C)C)C(=O)N[C@@H](CCC(N)=O)C(=O)N[C@H]1CCC[C@@H]1C(=O)N[C@H](C(=O)N[C@@H](Cc1cnc[nH]1)C(=O)N[C@@H](CC(N)=O)C(=O)N[C@H]1CCC[C@@H]1C(N)=O)C(C)C)C(C)C ({ACPC(1S,2S)}-V[Aib]EIQ[X1]MHQ[hArg]AK[X1]LNS[X1]RRV[X2]WLR[X2]KLQ[X1]VHN-{NH(1S,2S-2-CONH2-cPent)})
2 | – | 6.3 | 0.51 | CC[C@H](C)[C@H](NC(=O)[C@H](CCC(=O)O)NC(=O)[C@H](C)NC(=O)[C@@H](NC(=O)[C@H](C)N)C(C)C)C(=O)N[C@@H](CCC(N)=O)C(=O)N[C@@H](CC(C)C)C(=O)N[C@@H](CCSC)C(=O)N[C@@H](Cc1cnc[nH]1)C(=O)N[C@@H](CCC(N)=O)C(=O)N[C@@H](CCCCNC(=N)N)C(=O)N[C@@H](C)C(=O)N[C@@H](CCCCN)C(=O)N[C@H]1CCC[C@@H]1C(=O)N[C@@H](CC(C)C)C(=O)N[C@@H](CC(N)=O)C(=O)N[C@@H](CO)C(=O)N[C@H]1CCC[C@@H]1C(=O)N[C@@H](CCCNC(=N)N)C(=O)N[C@@H](CCCNC(=N)N)C(=O)N[C@H](C(=O)N[C@H]1CNC[C@@H]1C(=O)N[C@@H](Cc1c[nH]c2ccccc12)C(=O)N[C@@H](CC(C)C)C(=O)N[C@@H](CCCNC(=N)N)C(=O)N[C@H]1CNC[C@@H]1C(=O)N[C@@H](CCCCN)C(=O)N[C@@H](CC(C)C)C(=O)N[C@@H](CCC(N)=O)C(=O)N[C@H]1CCC[C@@H]1C(=O)N[C@H](C(=O)N[C@@H](Cc1cnc[nH]1)C(=O)N[C@@H](CC(N)=O)C(=O)N[C@H]1CCC[C@@H]1C(N)=O)C(C)C)C(C)C (H-AVAEIQLMHQ[hArg]AK[X1]LNS[X1]RRV[X2]WLR[X2]KLQ[X1]VHN-{NH(1S,2S-2-CONH2-cPent)})

Further lines, the compound ahead of its results:

Row | Structure (SMILES) | Activity [1] | fold change (FC) [2] | EC50 [3] [nM]
3 | CC[C@H](C)[C@H](NC(=O)[C@H](CCC(=O)O)NC(=O)[C@H](CO)NC(=O)[C@@H](NC(=O)C[C@@H](N)CO)C(C)C)C(=O)N[C@@H](CCC(N)=O)C(=O)N[C@@H](CC(C)C)C(=O)N[C@@H](CCSC)C(=O)N[C@@H](Cc1cnc[nH]1)C(=O)N[C@@H](CC(N)=O)C(=O)N[C@@H](CC(C)C)C(=O)NCC(=O)N[C@@H](CCCCN)C(=O)N[C@@H](Cc1cnc[nH]1)C(=O)N[C@@H](CC(C)C)C(=O)N[C@@H](CC(N)=O)C(=O)N[C@@H](CO)C(=O)N[C@@H](CCSC)C(=O)N[C@@H](CCC(=O)O)C(=O)N[C@@H](CCCNC(=N)N)C(=O)N[C@H](C(=O)N[C@@H](CCC(=O)O)C(=O)N[C@@H](Cc1c[nH]c2ccccc12)C(=O)N[C@@H](CC(C)C)C(=O)N[C@@H](CCCNC(=N)N)C(=O)N[C@@H](CCCCN)C(=O)N[C@@H](CCCCN)C(=O)N[C@@H](CC(C)C)C(=O)N[C@@H](CCC(N)=O)C(=O)N[C@@H](CC(=O)O)C(=O)N[C@H](C(=O)N[C@@H](Cc1cnc[nH]1)C(=O)N[C@@H](CC(N)=O)C(=O)N[C@@H](Cc1ccccc1)C(N)=O)C(C)C)C(C)C | Active | 0.7 | –
4 | CC[C@H](C)[C@H](NC(=O)[C@H](CCC(=O)O)NC(=O)[C@H](CO)NC(=O)[C@@H](NC(=O)[C@@H](N)CO)C(C)C)C(=O)N[C@@H](CCC(N)=O)C(=O)N[C@H](CC(=O)N[C@@H](CCSC)C(=O)N[C@@H](Cc1cnc[nH]1)C(=O)N[C@@H](CC(N)=O)C(=O)N[C@@H](CC(C)C)C(=O)NCC(=O)N[C@@H](CCCCN)C(=O)N[C@@H](Cc1cnc[nH]1)C(=O)N[C@@H](CC(C)C)C(=O)N[C@@H](CC(N)=O)C(=O)N[C@@H](CO)C(=O)N[C@@H](CCSC)C(=O)N[C@@H](CCC(=O)O)C(=O)N[C@@H](CCCNC(=N)N)C(=O)N[C@H](C(=O)N[C@@H](CCC(=O)O)C(=O)N[C@@H](Cc1c[nH]c2ccccc12)C(=O)N[C@@H](CC(C)C)C(=O)N[C@@H](CCCNC(=N)N)C(=O)N[C@@H](CCCCN)C(=O)N[C@@H](CCCCN)C(=O)N[C@@H](CC(C)C)C(=O)N[C@@H](CCC(N)=O)C(=O)N[C@@H](CC(=O)O)C(=O)N[C@H](C(=O)N[C@@H](Cc1cnc[nH]1)C(=O)N[C@@H](CC(N)=O)C(=O)N[C@@H](Cc1ccccc1)C(N)=O)C(C)C)C(C)C)CC(C)C | Active | 12 | –
5 | CC[C@H](C)[C@H](NC(=O)[C@H](CCC(=O)O)NC(=O)[C@H](C)NC(=O)[C@@H](NC(=O)[C@H](C)N)C(C)C)C(=O)N[C@@H](CCC(N)=O)C(=O)N[C@@H](CC(C)C)C(=O)N[C@@H](CCSC)C(=O)N[C@@H](Cc1cnc[nH]1)C(=O)N[C@@H](CCC(N)=O)C(=O)N[C@@H](CCCCNC(=N)N)C(=O)N[C@@H](C)C(=O)N[C@@H](CCCCN)C(=O)N[C@H](CC(=O)N[C@@H](CC(C)C)C(=O)N[C@@H](CC(N)=O)C(=O)N[C@@H](CO)C(=O)N[C@@H](CCSC)CC(=O)N[C@@H](CCCNC(=N)N)C(=O)N[C@@H](CCCNC(=N)N)C(=O)N[C@H](C(=O)N[C@@H](CCC(=O)O)CC(=O)N[C@@H](Cc1c[nH]c2ccccc12)C(=O)N[C@@H](CC(C)C)C(=O)N[C@@H](CCCNC(=N)N)C(=O)N[C@@H](CCCCN)CC(=O)N[C@@H](CCCCN)C(=O)N[C@@H](CC(C)C)C(=O)N[C@@H](CCC(N)=O)C(=O)N[C@@H](CC(=O)O)CC(=O)N[C@H](C(=O)N[C@@H](Cc1cnc[nH]1)C(=O)N[C@@H](CC(N)=O)C(=O)N[C@H](CC(N)=O)Cc1ccccc1)C(C)C)C(C)C)Cc1c[nH]c2ccccc12 (H-AVAEIQLMHQ[hArg]AK[β3hW]LNS[β3hM]RRV[β3hE]WLR[β3hK]KLQ[β3hD]VHN[β3hF]-NH2) | – | 5.4 | 0.44
6 | CC[C@H](C)[C@H](NC(=O)[C@H](CCC(=O)O)NC(=O)C(C)(C)NC(=O)[C@@H](NC(=O)[C@H]1CCC[C@@H]1N)C(C)C)C(=O)N[C@@H](CCC(N)=O)C(=O)N[C@H]1CCC[C@@H]1C(=O)N[C@@H](CCSC)C(=O)N[C@@H](Cc1cnc[nH]1)C(=O)N[C@@H](CCC(N)=O)C(=O)N[C@@H](CCCCNC(=N)N)C(=O)N[C@@H](C)C(=O)N[C@@H](CCCCN)C(=O)N[C@@H](Cc1c[nH]c2ccccc12)C(=O)N[C@@H](CC(C)C)C(=O)N[C@@H](CC(N)=O)C(=O)N[C@@H](CO)C(=O)N[C@@H](CCSC)C(=O)N[C@@H](CCCNC(=N)N)C(=O)N[C@@H](CCCNC(=N)N)C(=O)N[C@H](C(=O)N[C@@H](CCC(=O)O)C(=O)N[C@@H](Cc1c[nH]c2ccccc12)C(=O)N[C@@H](CC(C)C)C(=O)N[C@@H](CCCNC(=N)N)C(=O)N[C@@H](CCCCN)C(=O)N[C@@H](CCCCN)C(=O)N[C@@H](CC(C)C)C(=O)N[C@@H](CCC(N)=O)C(=O)N[C@@H](CC(=O)O)C(=O)N[C@H](C(=O)N[C@@H](Cc1cnc[nH]1)C(=O)N[C@@H](CC(N)=O)C(=O)N[C@@H](Cc1ccccc1)C(N)=O)C(C)C)C(C)C ({ACPC(1S,2S)}-V[Aib]EIQ[X1]MHQ[hArg]AKWLNSMRRVEWLRKKLQDVHNF-NH2) | – | 6.3 | 0.52
7 | CSCC[C@@H](CC(=O)N[C@@H](CCC(=O)O)C(=O)N[C@@H](CCCNC(=N)N)C(=O)N[C@H](C(=O)N[C@@H](CCC(=O)O)CC(=O)N[C@@H](Cc1c[nH]c2ccccc12)C(=O)N[C@@H](CC(C)C)C(=O)N[C@@H](CCCNC(=N)N)C(=O)N[C@@H](CCCCN)CC(=O)N[C@@H](CCCCN)C(=O)N[C@@H](CC(C)C)C(=O)N[C@@H](CCC(N)=O)C(=O)N[C@@H](CC(=O)O)CC(=O)N[C@H](C(=O)N[C@@H](Cc1cnc[nH]1)C(=O)N[C@@H](CC(N)=O)C(=O)N[C@H](CC(N)=O)Cc1ccccc1)C(C)C)C(C)C)NC(=O)[C@H](CO)NC(=O)[C@H](CC(N)=O)NC(=O)[C@H](CC(C)C)NC(=O)C[C@H](Cc1c[nH]c2ccccc12)NC(=O)[C@H](CCCCN)NC(=O)CNC(=O)[C@H](CC(C)C)NC(=O)[C@H](CC(N)=O)NC(=O)[C@H](Cc1cnc[nH]1)NC(=O)[C@H](CCSC)NC(=O)[C@H]1CCC[C@@H]1NC(=O)[C@H](CCC(N)=O)NC(=O)[C@H]1CCC[C@@H]1NC(=O)[C@H](CCC(=O)O)NC(=O)[C@H](CO)NC(=O)[C@@H](NC(=O)[C@H]1CCC[C@@H]1N)C(C)C ({ACPC(1S,2S)}-VSE[X1]Q[X1]MHNLGK[β3hW]LNS[β3hM]ERV[β3hE]WLR[β3hK]KLQ[β3hD]VHN[β3hF]-NH2) | – | 2050 | 167
